# Results of several laboratories.
SMILES,target or system,test,test system,conditions,measurement,result
O=C(O)CN1C(=O)/C(=C/c2ccc(-c3ccc(N(c4ccccc4)c4ccccc4)cc3)c3ccccc23)NC1=S,Staphylococcus epidermidis,"microbial killing, broth dilution",ATCC12228,,MBC,> 1000 µg/mL
CC1(C)CC[C@]2(C(=O)OCN3C(=O)c4ccccc4C3=O)CC[C@]3(C)C(=CC[C@@H]4[C@@]5(C)CC[C@H](O)[C@@](C)(CO)[C@@H]5CC[C@]43C)[C@@H]2C1,Leishmania mexicana,"parasite growth, resazurin",,"50 µM, amastigote",inhibition,98.6%
CC(=O)O[C@@H]1c2c(ccc3ccc(=O)oc23)OC(C)(C)[C@@H]1OC(=O)C1(C)OC1C (stereo partly drawn),,"tubulin polymerisation, inhibitor",,10 µM,inhibition,32.8%
CC(=O)N1CCN(C(=O)N[C@]23CCC(C)(C)C[C@H]2C2=CC[C@@H]4[C@@]5(C)CC[C@@H]6OC(C)(C)OC[C@@]6(C)[C@@H]5CC[C@@]4(C)[C@]2(C)CC3)CC1,Leishmania mexicana,"parasite growth, resazurin",,"50 µM, amastigote",inhibition,100%
O=C(Nc1cnc(Cl)c(Cl)c1)c1cc([N+](=O)[O-])c(F)cc1F,Leishmania mexicana,parasite growth,J774.A1,"intracellular, amastigote",EC50,220 nM
O=C(O)CN1C(=O)/C(=C/c2c3ccccc3c(-c3ccc(N(c4ccccc4)c4ccccc4)cc3)c3ccccc23)NC1=S,Staphylococcus epidermidis,"microbial killing, broth dilution",ATCC12228,,MBC,> 1000 µg/mL
O=c1c(O)c(-c2ccc(O)cc2)oc2cc(O)cc(O)c12,,"tubulin polymerisation, inhibitor",,10 µM,inhibition,15%
Cc1ccc(-c2nc3ccccc3s2)cc1NC(=O)c1cc([N+](=O)[O-])c(F)cc1F,Leishmania mexicana,parasite growth,J774.A1,"intracellular, amastigote",EC50,640 nM
O=C(O)CN1C(=O)/C(=C/c2ccc(-c3ccc(N(c4ccccc4)c4ccccc4)cc3)c3ccccc23)SC1=S,Staphylococcus epidermidis,"microbial growth, broth dilution",ATCC12228,,MIC,500 µg/mL
Cc1cc(Cl)c(Cl)cc1NC(=O)c1cc([N+](=O)[O-])c(F)cc1F,Leishmania mexicana,parasite growth,J774.A1,"intracellular, amastigote",EC50,340 nM
CC1(C)CC[C@]2(NC(=O)N[C@H]3C(O)O[C@H](CO)[C@@H](O)[C@@H]3O)CC[C@]3(C)C(=CC[C@@H]4[C@@]5(C)CC[C@@H]6OC(C)(C)OC[C@@]6(C)[C@@H]5CC[C@]43C)[C@@H]2C1 (stereo partly drawn),Leishmania mexicana,"parasite growth, resazurin",,"50 µM, amastigote",inhibition,97.2%
O=C1NC(=S)N/C1=C\c1ccc(-c2ccc(N(c3ccccc3)c3ccccc3)cc2)c2ccccc12,Staphylococcus epidermidis,"microbial killing, broth dilution",ATCC12228,,MBC,> 1000 µg/mL
CC1(C)CC[C@]2(NC(=O)N3CCC[C@H]3CO)CC[C@]3(C)C(=CC[C@@H]4[C@@]5(C)CC[C@@H]6OC(C)(C)OC[C@@]6(C)[C@@H]5CC[C@]43C)[C@@H]2C1,Leishmania mexicana,"parasite growth, resazurin",,"50 µM, amastigote",inhibition,95.8%
COC(=O)[C@]1(O)C[C@@H](O)[C@@H](O)[C@H](OC(=O)/C=C/c2ccc(O)c(O)c2)C1,,"tubulin polymerisation, inhibitor",,10 µM,inhibition,16.9%
O=C1NC(=S)S/C1=C\c1ccc(-c2ccc(N(c3ccccc3)c3ccccc3)cc2)cc1,Staphylococcus epidermidis,"microbial killing, broth dilution",ATCC12228,,MBC,250 µg/mL
CO[C@H]1O[C@H]([C@@H]2OC[C@@]3(C)[C@@H]4CC[C@]5(C)[C@H](CC=C6[C@@H]7CC(C)(C)CC[C@]7(C(=O)O)CC[C@]65C)[C@@]4(C)CC[C@@H]3O2)[C@@H](O)[C@H](O)[C@H]1O,Leishmania mexicana,"parasite growth, resazurin",,"50 µM, amastigote",inhibition,96.6%
CC(=O)OC1c2c(ccc3ccc(=O)oc23)OC(C)(C)C1OC(=O)C(C)(O)C(C)O (stereo not drawn),,"tubulin polymerisation, inhibitor",,10 µM,inhibition,33.8%
O=C(Nc1ccc(Cl)c(Cl)c1)c1cc([N+](=O)[O-])c(F)cc1Cl,Leishmania mexicana,parasite growth,J774.A1,"intracellular, amastigote",EC50,950 nM
Nc1ncnc2c1ncn2[C@@H]1O[C@H](CO)[C@@H](O)[C@H]1O,,"tubulin polymerisation, inhibitor",,10 µM,inhibition,17.9%
O=C1NC(=S)S/C1=C\c1c2ccccc2c(-c2ccc(N(c3ccccc3)c3ccccc3)cc2)c2ccccc12,Staphylococcus epidermidis,"microbial growth, broth dilution",ATCC12228,,MIC,> 1000 µg/mL
CN(C[C@H](O)[C@@H](O)[C@H](O)[C@H](O)CO)C(=O)N[C@]12CCC(C)(C)C[C@H]1C1=CC[C@@H]3[C@@]4(C)CC[C@@H]5OC(C)(C)OC[C@@]5(C)[C@@H]4CC[C@@]3(C)[C@]1(C)CC2,Leishmania mexicana,"parasite growth, resazurin",,"50 µM, amastigote",inhibition,99%
O=c1c(O[C@@H]2O[C@H](CO)[C@@H](O)[C@H](O)[C@H]2O)c(-c2ccc(O)cc2)oc2cc(O)cc(O)c12,,"tubulin polymerisation, inhibitor",,10 µM,inhibition,21.2%
CC1(C)CC[C@]2(CO)CC[C@]3(C)C(=CC[C@@H]4[C@@]5(C)CC[C@@H]6O[C@H]([C@H](O)[C@@H](O)[C@H](O)CO)OC[C@@]6(C)[C@@H]5CC[C@]43C)[C@@H]2C1,Leishmania mexicana,"parasite growth, resazurin",,"50 µM, amastigote",inhibition,98.7%
O=C(/C=C/c1ccc(O)c(O)c1)O[C@@H]1C[C@](O)(C(=O)O)C[C@@H](O)[C@H]1O,,"tubulin polymerisation, inhibitor",,10 µM,inhibition,30.9%
